Assay [1] deals with T1, Cannabinoid receptor 2 (Rattus norvegicus) (UniProt Q9QZN9).
T1 sequence (whole entry): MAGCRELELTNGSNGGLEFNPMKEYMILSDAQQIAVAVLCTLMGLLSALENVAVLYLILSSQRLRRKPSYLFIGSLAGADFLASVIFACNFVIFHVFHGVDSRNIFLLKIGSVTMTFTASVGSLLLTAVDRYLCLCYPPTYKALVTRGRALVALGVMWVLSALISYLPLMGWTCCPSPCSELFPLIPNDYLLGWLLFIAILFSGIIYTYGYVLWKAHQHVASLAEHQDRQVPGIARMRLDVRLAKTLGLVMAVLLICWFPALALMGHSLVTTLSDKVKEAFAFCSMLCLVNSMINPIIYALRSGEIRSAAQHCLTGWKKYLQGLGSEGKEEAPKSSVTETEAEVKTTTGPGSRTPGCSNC
Description: Antagonist activity at Long-Evans rat spleen CB2 receptor assessed as blockade of Hu210-mediated decrease in adenylate cyclase activity. It is filed as functional, tissue-based. Put shortly: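 Membranes (10 μg) came from striatum (CB1) or spleen (CB2). They were tested in GTPγS-binding or adenylyl cyclase assays with Hu-210 and test ligand (0–1 μM), or with Hu-210 curves with or without 10 μM peptide; a 1 μM single-point combination was also used. Mean ± SE of triplicates.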

For assay [2], the system named is Rattus norvegicus. Description: Antihyperalgesic effects in Wistar rat assessed as reduction of carrageenan-induced paw pressure at 10 ug/kg, intraplantar after 3 hrs. It is filed as functional, organism-based. Put shortly:
(§1)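 Male Wistar rats (200 g) received carrageenan 200 μg/paw intraplantar in saline into the right hind paw. Peptide was given at the same time: intraplantar 10 μg/paw, intrathecal 0.5 or 5 μg/kg, or oral 50 or 100 μg/kg; saline-treated rats served as controls. Paw-pressure withdrawal threshold (force ramp 16 g/s) was read at 0 and 3 h. n = 6–8.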
Background: In the carrageenan paw model, swelling and tenderness develop within hours.

Assay [3] deals with Rattus norvegicus. Description: Antihyperalgesic effects in Wistar rat assessed as reduction of carrageenan-induced paw pressure at 50 ug/kg, po after 3 hrs. It is filed as functional, organism-based. In outline:
as §1

The target of assay [4] is Cannabinoid receptor 2 (Homo sapiens) (UniProt P34972). Description: Antagonist activity at CB2 receptor expressed in HEK293 cells assessed as blockade of Hu210-mediated decrease in secreted alkaline phosphatase activity at 1 uM after 6 hrs relative to control. It is filed as functional, cell-based. In outline:
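HEK-293 cells transiently co-transfected with pCRE-SeAP and a Flag-tagged receptor, 30,000 cells/well on poly-L-lysine. They were serum-starved 16–18 h, then exposed 6 h in serum-free medium to 10 μM forskolin (omitted for β2) plus the receptor agonist (100 nM), with or without peptide (1 μM). Heat-treated supernatant SeAP was read by CSPD chemiluminescence. Mean ± SEM, n = 6.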

For assay [5], the target named is T2, Type-2 angiotensin II receptor (Homo sapiens) (UniProt P50052).
T2 sequence (whole entry): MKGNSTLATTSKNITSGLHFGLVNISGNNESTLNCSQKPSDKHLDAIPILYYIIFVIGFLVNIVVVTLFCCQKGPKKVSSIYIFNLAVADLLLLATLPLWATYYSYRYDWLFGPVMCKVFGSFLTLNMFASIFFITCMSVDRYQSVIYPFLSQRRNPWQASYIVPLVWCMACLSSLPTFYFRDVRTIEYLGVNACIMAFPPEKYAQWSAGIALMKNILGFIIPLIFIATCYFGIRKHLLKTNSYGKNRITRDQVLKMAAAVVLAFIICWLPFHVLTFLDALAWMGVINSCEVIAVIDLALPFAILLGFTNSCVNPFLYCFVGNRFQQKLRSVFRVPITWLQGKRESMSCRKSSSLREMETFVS
Description: Antagonist activity at AT2 angiotensin receptor expressed in SKNSH cells at 100 nM by ELISA. It is filed as functional, cell-based. Also on record: scale not given: the % may be the effect or the level left. (In general: In an ELISA, binding on a coated surface is turned into a signal by an enzyme label.)

Assay [6] has as its target T3, B2 bradykinin receptor (Homo sapiens) (UniProt P30411).
T3 sequence (whole entry): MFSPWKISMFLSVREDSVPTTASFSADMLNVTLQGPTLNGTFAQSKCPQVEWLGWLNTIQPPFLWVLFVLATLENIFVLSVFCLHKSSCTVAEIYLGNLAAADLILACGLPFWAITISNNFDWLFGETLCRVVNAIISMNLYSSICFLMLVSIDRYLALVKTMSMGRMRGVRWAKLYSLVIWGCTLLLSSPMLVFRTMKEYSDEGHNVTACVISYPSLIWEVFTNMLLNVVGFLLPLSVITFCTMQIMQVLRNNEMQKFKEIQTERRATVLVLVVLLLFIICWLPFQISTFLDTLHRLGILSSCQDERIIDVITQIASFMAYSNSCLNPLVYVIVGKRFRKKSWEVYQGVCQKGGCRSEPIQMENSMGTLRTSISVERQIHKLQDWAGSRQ
Description: Antagonist activity at B2 bradykinin receptor expressed in SKNSH cells at 100 nM by ELISA. It is filed as functional, cell-based. Further details: scale not given: the % may be the effect or the level left.

Assay [7] has as its target T2, Type-2 angiotensin II receptor (Homo sapiens). Description: Antagonist activity at AT2 angiotensin receptor expressed in SKNSH cells assessed as blockade of angiotensin 2-induced increase in antibody recognition at 100 nM by ELISA. It is filed as functional, cell-based. Also on record: scale not given: the % may be the effect or the level left.
The target in assay [8] is T3, B2 bradykinin receptor (Homo sapiens). Description: Antagonist activity at B2 bradykinin receptor expressed in SKNSH cells assessed as blockade of bradykinin-induced increase in antibody recognition at 100 nM by ELISA. Also on record: scale not given: the % may be the effect or the level left. It is filed as functional, cell-based.
Assay [9] deals with Mu-type opioid receptor (Homo sapiens) (UniProt P35372). Description: Antagonist activity at mu opioid receptor expressed in SKNSH cells at 100 nM by ELISA relative to control. It is filed as functional, cell-based. Further details: scale not given: the % may be the effect or the level left.
Sequence of Mu-type opioid receptor (Homo sapiens) (P35372 whole entry): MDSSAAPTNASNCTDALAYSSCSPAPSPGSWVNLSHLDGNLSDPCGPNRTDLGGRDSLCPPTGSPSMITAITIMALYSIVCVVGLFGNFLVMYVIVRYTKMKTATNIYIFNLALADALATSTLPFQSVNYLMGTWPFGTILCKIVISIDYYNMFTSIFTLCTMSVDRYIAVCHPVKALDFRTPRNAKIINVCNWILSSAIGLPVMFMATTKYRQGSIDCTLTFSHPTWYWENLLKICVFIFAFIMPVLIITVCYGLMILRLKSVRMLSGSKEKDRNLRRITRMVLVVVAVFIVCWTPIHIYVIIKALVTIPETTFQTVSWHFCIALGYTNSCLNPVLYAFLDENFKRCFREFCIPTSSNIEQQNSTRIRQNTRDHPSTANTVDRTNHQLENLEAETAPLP
The target of assay [10] is Delta-type opioid receptor (Homo sapiens) (UniProt P41143). Description: Antagonist activity at delta opioid receptor expressed in SKNSH cells at 100 nM by ELISA relative to control. It is filed as functional, cell-based. Further details: scale not given: the % may be the effect or the level left.
Sequence of Delta-type opioid receptor (Homo sapiens) (P41143 whole entry): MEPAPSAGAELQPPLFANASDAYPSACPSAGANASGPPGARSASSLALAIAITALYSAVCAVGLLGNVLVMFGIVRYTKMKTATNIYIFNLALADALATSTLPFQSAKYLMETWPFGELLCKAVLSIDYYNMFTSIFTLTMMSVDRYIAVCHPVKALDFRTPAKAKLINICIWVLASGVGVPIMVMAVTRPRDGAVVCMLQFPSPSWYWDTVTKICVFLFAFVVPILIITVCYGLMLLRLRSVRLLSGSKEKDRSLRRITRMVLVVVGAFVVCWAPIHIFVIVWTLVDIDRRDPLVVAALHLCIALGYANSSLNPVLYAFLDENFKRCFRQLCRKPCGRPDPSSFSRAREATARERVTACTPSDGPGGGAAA
Assay [11] addresses T4, Alpha-2A adrenergic receptor (Homo sapiens) (UniProt P08913).
T4 sequence (whole entry): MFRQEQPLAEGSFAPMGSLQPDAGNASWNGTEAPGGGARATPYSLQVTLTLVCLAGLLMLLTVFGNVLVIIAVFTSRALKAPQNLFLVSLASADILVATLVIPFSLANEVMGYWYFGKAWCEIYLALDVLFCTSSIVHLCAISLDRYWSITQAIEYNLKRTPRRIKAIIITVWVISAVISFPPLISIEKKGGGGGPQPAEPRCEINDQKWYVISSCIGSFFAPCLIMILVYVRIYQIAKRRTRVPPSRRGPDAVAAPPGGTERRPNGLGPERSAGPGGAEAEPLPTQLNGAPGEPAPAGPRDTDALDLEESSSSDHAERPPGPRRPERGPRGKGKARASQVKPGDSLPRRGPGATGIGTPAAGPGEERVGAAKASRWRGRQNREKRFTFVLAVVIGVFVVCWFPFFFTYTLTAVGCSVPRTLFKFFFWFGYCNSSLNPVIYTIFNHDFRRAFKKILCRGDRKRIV
Description: Antagonist activity at alpha2A adrenergic receptor expressed in SKNSH cells at 100 nM by ELISA relative to control. Further details: scale not given: the % may be the effect or the level left. It is filed as functional, cell-based.

For assay [12], the target named is T4, Alpha-2A adrenergic receptor (Homo sapiens). Description: Antagonist activity at alpha2A adrenergic receptor expressed in SKNSH cells assessed as blockade of clonidine-induced increase in antibody recognition at 100 nM by ELISA relative to control. It is filed as functional, cell-based. Also on record: scale not given: the % may be the effect or the level left.

Assay [13] has as its target Beta-2 adrenergic receptor (Homo sapiens) (UniProt P07550). Description: Antagonist activity at beta2 adrenergic receptor expressed in SKNSH cells assessed as blockade of isoproterenol-induced increase in antibody recognition at 100 nM by ELISA relative to control. It is filed as functional, cell-based. Also on record: scale not given: the % may be the effect or the level left.

Activity calls are given as the source filed them.

Sequence of Cannabinoid receptor 2 (Homo sapiens) (P34972 whole entry): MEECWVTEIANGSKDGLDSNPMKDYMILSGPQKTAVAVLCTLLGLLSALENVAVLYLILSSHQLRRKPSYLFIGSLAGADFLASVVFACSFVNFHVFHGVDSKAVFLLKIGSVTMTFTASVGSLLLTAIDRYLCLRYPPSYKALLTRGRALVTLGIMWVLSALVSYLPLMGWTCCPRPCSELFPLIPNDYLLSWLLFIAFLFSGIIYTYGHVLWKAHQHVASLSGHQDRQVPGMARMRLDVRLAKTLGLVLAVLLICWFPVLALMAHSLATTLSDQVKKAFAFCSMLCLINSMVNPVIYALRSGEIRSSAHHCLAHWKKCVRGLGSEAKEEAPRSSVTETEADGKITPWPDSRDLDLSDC
Sequence of Beta-2 adrenergic receptor (Homo sapiens) (P07550 whole entry, looked up): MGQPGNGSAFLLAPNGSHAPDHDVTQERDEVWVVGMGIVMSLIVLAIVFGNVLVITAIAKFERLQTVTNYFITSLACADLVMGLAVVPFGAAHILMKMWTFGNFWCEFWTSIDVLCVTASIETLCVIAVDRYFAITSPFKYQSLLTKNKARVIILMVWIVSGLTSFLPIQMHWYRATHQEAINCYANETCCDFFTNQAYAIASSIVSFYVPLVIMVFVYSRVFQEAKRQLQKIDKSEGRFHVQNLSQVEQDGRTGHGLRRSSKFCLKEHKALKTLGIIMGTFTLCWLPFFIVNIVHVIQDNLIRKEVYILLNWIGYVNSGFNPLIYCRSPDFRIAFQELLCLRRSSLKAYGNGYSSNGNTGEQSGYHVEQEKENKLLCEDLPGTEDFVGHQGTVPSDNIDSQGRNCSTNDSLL

Consider `CC(C)C[C@H](NC(=O)[C@H](Cc1ccccc1)NC(=O)[C@H](CCCCN)NC(=O)[C@H](Cc1ccccc1)NC(=O)[C@H](CC(N)=O)NC(=O)[C@@H](NC(=O)[C@@H]1CCCN1)C(C)C)C(=O)N[C@@H](CO)C(=O)N[C@@H](Cc1cnc[nH]1)C(=O)O` [HEMOPRESSIN], for which the result in assay [1] was inactive. Moreover, the outcome in the assay on Rattus norvegicus [2] and with Rattus norvegicus [3] was Active. The Activity in [4] was 0.85; in assay [5], 100%; in [6] it was 103%; in assay [7] it was 137%; in assay [8] it was 149%; in [9], 106%. Also, the Activity turned out to be 101% in assay [10], 103% in assay [11], 130% in [12] and 157% in [13].

For the origin of these results see ChEMBL document CHEMBL1156534, “Hemopressin is an inverse agonist of CB1 cannabinoid receptors” (Proc Natl Acad Sci U S A, 2007).
